The results in this text go back to the M2OR odorant receptor database.

Conditions in all cases: stereoisomer not certain
One experiment deals with T1, O1440.
T1 sequence (whole entry): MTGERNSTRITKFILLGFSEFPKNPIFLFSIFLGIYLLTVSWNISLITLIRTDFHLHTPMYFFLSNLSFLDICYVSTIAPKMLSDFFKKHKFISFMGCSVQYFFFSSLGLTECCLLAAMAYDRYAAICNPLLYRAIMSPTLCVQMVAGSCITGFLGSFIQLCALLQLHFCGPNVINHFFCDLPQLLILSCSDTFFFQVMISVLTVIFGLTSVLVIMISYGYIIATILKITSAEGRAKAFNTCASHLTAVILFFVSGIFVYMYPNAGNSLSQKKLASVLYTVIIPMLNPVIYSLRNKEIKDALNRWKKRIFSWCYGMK
The gist of the method:
(§1)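 Transient luciferase assays in mammalian cell lines were common, though methods varied by source. The values come from published papers and their supplementary material, with extra details from the original authors when needed. Responsive refers to a measured signal the original authors judged statistically different from baseline, and non-responsive (inactive) to the remainder.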

The next experiment has as its system T2, O14A2 I133V.
T2 sequence (whole entry): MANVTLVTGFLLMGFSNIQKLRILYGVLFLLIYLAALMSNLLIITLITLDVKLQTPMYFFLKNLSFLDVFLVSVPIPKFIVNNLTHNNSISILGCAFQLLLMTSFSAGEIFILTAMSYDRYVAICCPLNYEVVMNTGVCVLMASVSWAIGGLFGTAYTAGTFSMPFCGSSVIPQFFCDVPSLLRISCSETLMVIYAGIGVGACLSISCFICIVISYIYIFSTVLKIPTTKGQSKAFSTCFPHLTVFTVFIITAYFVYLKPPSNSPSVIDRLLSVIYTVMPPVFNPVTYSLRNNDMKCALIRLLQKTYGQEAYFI
The gist of the method: as §1

In another experiment the test system is T3, O14CZ.
T3 sequence (whole entry): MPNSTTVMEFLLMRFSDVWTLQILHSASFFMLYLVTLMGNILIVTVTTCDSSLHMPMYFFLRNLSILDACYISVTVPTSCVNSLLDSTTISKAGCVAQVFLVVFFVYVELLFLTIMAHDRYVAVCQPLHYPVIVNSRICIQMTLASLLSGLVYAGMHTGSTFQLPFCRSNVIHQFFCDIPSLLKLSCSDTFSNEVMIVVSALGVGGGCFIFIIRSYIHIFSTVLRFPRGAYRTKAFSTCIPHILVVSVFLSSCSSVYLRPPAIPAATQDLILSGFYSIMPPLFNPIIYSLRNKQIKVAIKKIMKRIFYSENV
The gist of the method: as §1

The test system of the next experiment is T4, O14I1 V36A D50N Y216C.
T4 sequence (whole entry): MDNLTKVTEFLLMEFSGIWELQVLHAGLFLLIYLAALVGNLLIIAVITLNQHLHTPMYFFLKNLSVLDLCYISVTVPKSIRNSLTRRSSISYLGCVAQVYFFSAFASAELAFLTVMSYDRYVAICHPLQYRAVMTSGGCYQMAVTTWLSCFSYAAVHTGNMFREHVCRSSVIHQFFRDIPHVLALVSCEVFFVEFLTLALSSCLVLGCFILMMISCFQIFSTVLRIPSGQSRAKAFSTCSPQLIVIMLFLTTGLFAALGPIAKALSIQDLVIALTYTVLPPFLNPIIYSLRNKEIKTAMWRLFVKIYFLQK
The gist of the method:
as §1

A further experiment concerns T5, O14J1 N3Y.
T5 sequence (whole entry): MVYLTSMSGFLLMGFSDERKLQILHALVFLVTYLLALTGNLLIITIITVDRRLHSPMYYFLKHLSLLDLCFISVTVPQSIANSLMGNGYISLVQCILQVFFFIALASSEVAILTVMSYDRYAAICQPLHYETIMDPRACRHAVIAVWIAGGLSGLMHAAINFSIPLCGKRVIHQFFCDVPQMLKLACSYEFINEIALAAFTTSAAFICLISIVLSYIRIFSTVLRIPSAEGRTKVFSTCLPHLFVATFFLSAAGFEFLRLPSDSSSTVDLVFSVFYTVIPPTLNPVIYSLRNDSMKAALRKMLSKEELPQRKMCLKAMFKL
The gist of the method:
as §1

For the next experiment, the system named is T6, O14K1 D119Y.
T6 sequence (whole entry): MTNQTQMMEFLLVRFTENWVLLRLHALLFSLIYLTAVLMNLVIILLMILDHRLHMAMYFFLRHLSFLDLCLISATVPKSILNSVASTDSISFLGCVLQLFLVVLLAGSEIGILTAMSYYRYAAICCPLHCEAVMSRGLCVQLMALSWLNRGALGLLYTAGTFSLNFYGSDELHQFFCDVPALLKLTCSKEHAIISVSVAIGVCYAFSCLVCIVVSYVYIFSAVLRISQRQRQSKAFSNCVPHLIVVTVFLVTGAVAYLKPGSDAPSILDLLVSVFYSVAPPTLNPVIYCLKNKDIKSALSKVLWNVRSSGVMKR
The gist of the method: as §1

The subject of the next experiment is T7, O2A25.
T7 sequence (whole entry): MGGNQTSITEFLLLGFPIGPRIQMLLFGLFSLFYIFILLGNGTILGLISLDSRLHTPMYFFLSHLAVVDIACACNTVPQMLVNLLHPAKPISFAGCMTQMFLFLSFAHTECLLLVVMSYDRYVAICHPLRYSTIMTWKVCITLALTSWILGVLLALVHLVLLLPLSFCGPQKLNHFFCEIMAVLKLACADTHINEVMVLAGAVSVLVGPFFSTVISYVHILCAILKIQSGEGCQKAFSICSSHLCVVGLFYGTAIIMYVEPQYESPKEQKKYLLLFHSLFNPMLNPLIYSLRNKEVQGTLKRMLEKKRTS
The gist of the method: as §1

A further experiment has as its system T8, O2AE1.
T8 sequence (whole entry): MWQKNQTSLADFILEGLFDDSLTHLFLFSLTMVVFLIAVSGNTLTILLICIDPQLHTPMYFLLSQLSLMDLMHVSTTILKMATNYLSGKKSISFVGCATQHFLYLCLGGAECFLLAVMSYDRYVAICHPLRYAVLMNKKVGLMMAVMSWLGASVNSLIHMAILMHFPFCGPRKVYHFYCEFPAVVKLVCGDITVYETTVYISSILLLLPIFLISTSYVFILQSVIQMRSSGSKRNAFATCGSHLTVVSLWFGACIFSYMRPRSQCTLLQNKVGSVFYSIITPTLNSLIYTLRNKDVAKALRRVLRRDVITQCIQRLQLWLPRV
The gist of the method:
as §1

The subject of a further experiment is T9, O2AJ1.
T9 sequence (whole entry): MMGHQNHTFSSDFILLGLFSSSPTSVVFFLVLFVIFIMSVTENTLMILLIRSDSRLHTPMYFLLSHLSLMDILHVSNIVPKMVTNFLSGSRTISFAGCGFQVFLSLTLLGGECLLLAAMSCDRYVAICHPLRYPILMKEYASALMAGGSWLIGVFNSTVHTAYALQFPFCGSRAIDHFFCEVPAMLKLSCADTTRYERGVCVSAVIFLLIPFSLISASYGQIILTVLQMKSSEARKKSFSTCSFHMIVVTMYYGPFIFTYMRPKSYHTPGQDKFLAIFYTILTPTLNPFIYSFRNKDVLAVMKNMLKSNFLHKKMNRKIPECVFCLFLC
The gist of the method: as §1

The test system of a further experiment is T10, O2AK2 S99N.
T10 sequence (whole entry): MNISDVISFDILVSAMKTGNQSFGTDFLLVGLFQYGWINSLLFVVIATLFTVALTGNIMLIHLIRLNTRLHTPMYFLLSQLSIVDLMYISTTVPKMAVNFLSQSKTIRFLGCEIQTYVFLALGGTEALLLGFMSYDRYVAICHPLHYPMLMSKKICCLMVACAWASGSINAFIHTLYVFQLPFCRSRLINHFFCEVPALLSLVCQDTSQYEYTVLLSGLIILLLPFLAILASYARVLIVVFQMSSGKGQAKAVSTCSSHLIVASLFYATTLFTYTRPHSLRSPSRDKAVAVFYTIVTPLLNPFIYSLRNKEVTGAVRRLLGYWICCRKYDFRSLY
The gist of the method:
as §1

A further experiment concerns T11, O2T11.
T11 sequence (whole entry): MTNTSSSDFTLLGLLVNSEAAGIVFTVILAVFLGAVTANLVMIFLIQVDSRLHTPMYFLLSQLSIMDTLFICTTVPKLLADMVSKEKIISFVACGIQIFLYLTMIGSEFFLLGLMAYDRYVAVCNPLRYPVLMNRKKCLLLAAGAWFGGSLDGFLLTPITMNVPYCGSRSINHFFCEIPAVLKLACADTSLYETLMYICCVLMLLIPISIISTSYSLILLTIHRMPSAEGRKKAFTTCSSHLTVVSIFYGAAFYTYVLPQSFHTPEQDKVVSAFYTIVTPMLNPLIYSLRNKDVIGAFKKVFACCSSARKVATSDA
The gist of the method: as §1

Another experiment concerns T12, O2T27 L36V V134D.
T12 sequence (whole entry): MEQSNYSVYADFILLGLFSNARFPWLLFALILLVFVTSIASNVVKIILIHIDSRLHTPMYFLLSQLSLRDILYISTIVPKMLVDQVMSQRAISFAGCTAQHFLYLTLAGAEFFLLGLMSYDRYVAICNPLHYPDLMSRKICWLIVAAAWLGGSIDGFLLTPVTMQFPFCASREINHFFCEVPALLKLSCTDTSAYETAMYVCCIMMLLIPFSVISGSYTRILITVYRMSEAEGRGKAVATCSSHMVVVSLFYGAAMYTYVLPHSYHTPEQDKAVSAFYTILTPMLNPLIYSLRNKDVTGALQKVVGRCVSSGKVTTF
The gist of the method: as §1

A further experiment has as its system T13, O2T29 Q24R.
T13 sequence (whole entry): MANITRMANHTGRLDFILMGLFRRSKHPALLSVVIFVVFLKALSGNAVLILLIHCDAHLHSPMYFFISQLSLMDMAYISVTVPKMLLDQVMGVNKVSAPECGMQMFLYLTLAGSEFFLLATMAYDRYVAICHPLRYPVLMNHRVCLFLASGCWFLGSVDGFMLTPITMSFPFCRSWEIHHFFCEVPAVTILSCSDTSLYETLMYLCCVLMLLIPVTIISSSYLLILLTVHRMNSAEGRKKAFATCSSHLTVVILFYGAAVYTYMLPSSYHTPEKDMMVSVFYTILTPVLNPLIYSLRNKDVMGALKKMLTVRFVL
The gist of the method: as §1

A further experiment relates to T14, O2T33 A169V.
T14 sequence (whole entry): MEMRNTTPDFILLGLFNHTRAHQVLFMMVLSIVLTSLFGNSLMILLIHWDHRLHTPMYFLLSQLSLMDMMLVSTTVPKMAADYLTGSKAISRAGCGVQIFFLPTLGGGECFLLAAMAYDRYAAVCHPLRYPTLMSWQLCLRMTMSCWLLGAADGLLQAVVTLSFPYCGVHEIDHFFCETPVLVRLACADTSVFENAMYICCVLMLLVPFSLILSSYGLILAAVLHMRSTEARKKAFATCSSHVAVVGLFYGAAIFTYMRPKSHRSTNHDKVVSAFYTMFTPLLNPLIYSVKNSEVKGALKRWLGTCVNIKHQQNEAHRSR
The gist of the method: as §1

A further experiment relates to T15, O2T33 G297E I309L.
T15 sequence (whole entry): T14 sequence (whole entry) with V169A, G297E, I309L
The gist of the method: as §1

In another experiment the test system is T16, O2T34 Q6P R267P.
T16 sequence (whole entry): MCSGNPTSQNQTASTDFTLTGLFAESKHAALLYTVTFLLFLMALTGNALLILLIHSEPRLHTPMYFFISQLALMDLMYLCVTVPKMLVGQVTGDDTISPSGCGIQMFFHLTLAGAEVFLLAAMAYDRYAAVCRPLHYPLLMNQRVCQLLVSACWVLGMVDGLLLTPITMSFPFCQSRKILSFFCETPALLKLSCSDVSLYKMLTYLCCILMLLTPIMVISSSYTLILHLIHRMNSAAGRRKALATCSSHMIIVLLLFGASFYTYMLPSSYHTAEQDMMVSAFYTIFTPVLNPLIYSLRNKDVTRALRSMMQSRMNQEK
The gist of the method:
as §1

In the next experiment the test system is T17, O2T34 R267P.
T17 sequence (whole entry): T16 sequence (whole entry) with P6Q
The gist of the method: as §1

A further experiment has as its system T18, O4A47.
T18 sequence (whole entry): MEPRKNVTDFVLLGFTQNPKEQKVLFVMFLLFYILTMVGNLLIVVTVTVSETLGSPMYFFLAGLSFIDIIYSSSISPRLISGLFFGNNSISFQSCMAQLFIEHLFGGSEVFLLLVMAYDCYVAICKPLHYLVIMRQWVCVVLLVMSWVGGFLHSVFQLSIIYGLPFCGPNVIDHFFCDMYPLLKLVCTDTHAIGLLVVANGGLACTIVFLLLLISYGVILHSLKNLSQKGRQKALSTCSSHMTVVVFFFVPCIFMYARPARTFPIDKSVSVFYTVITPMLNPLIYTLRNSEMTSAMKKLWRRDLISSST
The gist of the method:
as §1

Another experiment has as its system O4C46 S240F C252Y K288R. The gist of the method: as §1
The next experiment concerns T19, O4F15 A272T.
T19 sequence (whole entry): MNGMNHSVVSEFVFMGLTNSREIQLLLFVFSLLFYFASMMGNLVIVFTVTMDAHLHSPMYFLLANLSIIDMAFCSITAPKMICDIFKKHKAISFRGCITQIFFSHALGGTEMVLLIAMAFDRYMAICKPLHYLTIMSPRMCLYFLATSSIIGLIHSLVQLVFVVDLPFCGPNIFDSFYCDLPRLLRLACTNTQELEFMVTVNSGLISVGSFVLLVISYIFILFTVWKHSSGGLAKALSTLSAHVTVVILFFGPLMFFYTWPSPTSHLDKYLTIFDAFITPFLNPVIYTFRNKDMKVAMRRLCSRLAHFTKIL
The gist of the method:
as §1

Numbering of substitutions follows the chain as printed.
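Note: active if original authors judged signal statistically different from baseline.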

As for `CC(=O)c1c(C)c([N+](=O)[O-])c(C(C)(C)C)c([N+](=O)[O-])c1C`, the “odorant receptor agonist call” value in the experiment with O1440 is “active”.

As for `CCC(=O)OCC(C)(C)OC(C)C1CCCC(C)(C)C1` (stereo unspecified), the “odorant receptor agonist call” value in the experiment on O1440 is “inactive”.

Turning to `CC1=C(O)C(=O)OC1C` (stereo unspecified), the “odorant receptor agonist call” value in the experiment with O14A2 I133V, in the experiment on O14CZ, in the experiment on O14I1 V36A D50N Y216C, in the experiment on O14J1 N3Y, in the experiment with O14K1 D119Y and in the experiment on O2A25 was “inactive” in each case. For the same compound, the “odorant receptor agonist call” value in the experiment with O2AE1, in the experiment on O2AJ1, in the experiment on O2AK2 S99N, with O2T11, in the experiment on O2T27 L36V V134D and in the experiment on O2T29 Q24R was “inactive” in each case. The “odorant receptor agonist call” value in the experiment with O2T33 A169V, in the experiment with O2T33 G297E I309L, with O2T34 Q6P R267P, with O2T34 R267P, in the experiment on O4A47 and with O4C46 S240F C252Y K288R was “inactive” in each case. The “odorant receptor agonist call” value in the experiment with O4F15 A272T was “inactive”.
